Results pooled from the literature.
Each line is one published result; the experiments were not run side by side.

| Structure (SMILES) | cell line | assay | conditions | measurement | value |
| --- | --- | --- | --- | --- | --- |
| COc1cc(C(=O)Nc2cc(OC)c3ccccc3n2)nc(C(=O)Nc2cc(OC)c3ccccc3n2)c1 | U2OS | cell growth or viability, ATP luminescence | 72 h | IC50 | > 40 µM |
| CCCCCCCCCCCCNC(=O)NCCCC[C@H](NS(C)(=O)=O)C(=O)N[C@H](C)C(=O)N[C@@H](CCCNC(=N)N)C(N)=O | HeLa | cell growth or viability, MTT | 72 h | EC50 | 23.1 to 41.4 µM |
| COc1ccc(-c2ccc(-c3ccc(C(=N)N)nc3)s2)cc1Cl | UACC-62 | cell growth or viability, SRB |  | GI50 | 1.76 µM |
| N=C(CCl)NCCC[C@H](NC(=O)c1ccccc1)C(N)=O | U2OS | cell growth or viability, XTT | 72 h | EC50 | > 200 µM |
| COc1cc(OC)c(C(=O)/C=C/c2ccc(Br)cn2)c(OC)c1 | HeLa | colony formation | 4 µM, 7 days | inhibition | ~100% |
| NCCOc1cc(NC(=O)c2cc(OCc3ccc(F)cc3)cc(C(=O)Nc3cc(OCCN)c4ccccc4n3)n2)nc2ccccc12 | U2OS | cell growth or viability, ATP luminescence | 72 h | IC50 | 5.6 µM |
| CC(C)[C@H](N)C(=O)N1CCC[C@H]1B(O)O | SKM-1 | cell growth or viability, ATP luminescence | 48 h | IC50 | 0.044 µM |
| COc1cc(-c2ccc(-c3ccc(C(=N)N)nc3)s2)cc(OC)c1OC | SK-MEL-2 | cell growth or viability, SRB |  | GI50 | 2.09 µM |
| N[C@@H]1CCCN(c2c(/C=C3\SC(=O)NC3=O)cccc2-c2ccccc2)C1 | KMS-11 | cell growth or viability, thymidine uptake |  | GI50 | 4.67 µM |
| COc1cc(Nc2nccc(-c3cnn4nc(OC)ccc34)n2)cc(C(F)(F)F)c1 | U2OS | cell growth or viability, ATP luminescence |  | IC50 | 0.39 µM |
| COc1cccc(Oc2ccccc2NC(=O)CNC(=O)c2cccc3ccccc23)c1 | Hs-578T | cell growth or viability, SRB | 48 h | GI50 | 0.38 µM |
| CCCCCCCCCCCCNC(=S)NCCCC[C@H](NS(C)(=O)=O)C(=O)N[C@H](C)C(=O)N[C@@H](CCCNC(=N)N)C(=O)N1CCOCC1 | HeLa | cell growth or viability, MTT | 72 h | EC50 | 89.8 to 126 µM |
| Cn1nnc2c(C(N)=O)ncn2c1=O | Hs746T | cell growth or viability |  | EC50 | > 1000 µM |
| CCOCCOCCOCCNC(=S)NCCCC[C@H](NS(C)(=O)=O)C(=O)N[C@@H](C)C(=O)N[C@@H](CCCNC(=N)N)C(N)=O | HeLa | cell growth or viability, MTT | 72 h | EC50 | > 100 µM |
| COc1ccc(-c2ccc(-c3ccc(C(=N)N)nc3)s2)cc1 | Hs-578T | cell growth or viability, SRB |  | GI50 | 1.82 µM |
| Cc1ccc(NC(=O)c2ccc(CN3CCN(C)CC3)cc2)cc1Nc1nccc(-c2cccnc2)n1 | HeLa | cell growth or viability, MTT | 20 µM, 48 h | inhibition | 21% |
